Converted amounts (≈) assume the structure as drawn. Marks after values point to notes of the source that are not given here.
What was measured:
rSULT1A1 [1] = biological target: T1, rSULT1A1 (Rattus norvegicus, UniProt P17988); assay: Reversibility of the effect of GSSG on rSULT1A1 by reduction with DTT; format: biochemical; settings: 25°C 1 hr pretreatment; 2-naphthol 250 μM, 4′-OH PCB 6 100 μM; mean and SD, n=3
[2] = Solubility of OHPCBs in the SULT assay buffer by light scattering at 400 nm; format: physicochemical
rSULT2A3 = biological target: T2, rSULT2A3 (Rattus norvegicus, UniProt P22789); assay: Inhibition of rSULT2A3-catalyzed sulfation of DHEA; format: biochemical; settings: for Inhibition of rSULT2A3 reached: DHEA as substrate, within solubility limits
T2 sequence (P22789 1-284): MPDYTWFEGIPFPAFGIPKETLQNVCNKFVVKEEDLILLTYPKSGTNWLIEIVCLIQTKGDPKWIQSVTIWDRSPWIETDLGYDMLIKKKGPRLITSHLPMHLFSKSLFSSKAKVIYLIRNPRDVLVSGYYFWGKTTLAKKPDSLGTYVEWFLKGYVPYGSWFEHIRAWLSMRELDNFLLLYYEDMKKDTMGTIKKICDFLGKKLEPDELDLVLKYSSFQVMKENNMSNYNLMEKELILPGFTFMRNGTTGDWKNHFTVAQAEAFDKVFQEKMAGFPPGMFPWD

rSULT1A1 [3] = biological target: T1, rSULT1A1; assay: Sulfation of OHPCBs by rSULT1A1 pretreated with GSH or GSSG; format: biochemical; settings: for Sulfation at varying OHPCB concentrations, rSULT1A1 pretreated with 1 mM GSSG: Fig. 3B; for Substrate inhibition in both reduced and oxidized rSULT1A1-catalyzed reactions: 1 mM GSH or 1 mM GSSG pretreatment; for Sulfation by GSSG-pretreated rSULT1A1 compared with GSH-pretreated enzyme: 1 mM GSSG vs 1 mM GSH, Fig. 3A
In short: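 DTT was stripped from purified enzyme by gel filtration at 4°C, leaving less than 0.06 mM. Enzyme was held 1 h at 25°C under argon with 1 mM GSH or GSSG, and GSH was checked by DTNB. Assays used 0.75 μg enzyme, 0.25 M phosphate pH 7.0, 200 μM PAPS and no 2-mercaptoethanol, 6 min at 37°C. Test compound was 100 μM or varied. PAP formation was corrected by a no-compound blank, in duplicate or triplicate.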

hSULT2A1 = settings: ref Liu et al., 2006; cited from earlier work
rSULT1A1 [4] = biological target: T1, rSULT1A1; assay: Inhibition of rSULT1A1-catalyzed sulfation of 2-naphthol; format: biochemical
rSULT1A1 [5] = biological target: T1, rSULT1A1; assay: Assay of OHPCBs as potential substrates of rSULT1A1; format: biochemical; settings: presence of reducing agents; within limits of solubility
In short: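 Recombinant rat SULT1A1 was expressed in E. coli at 29°C without IPTG and purified by PAP-agarose affinity with a PAP gradient in DTT-containing buffer. […] Substrate-dependent PAP formation was the read-out.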

[6] = 37 °C, pH 7, aqueous buffer, kinetic from dmso stock
[7] = 37°C, 0.25 M potassium phosphate pH 7.0, […] (v/v) acetone, 7.5 mM 2-mercaptoethanol, light scattering

T1 sequence (P17988 whole entry): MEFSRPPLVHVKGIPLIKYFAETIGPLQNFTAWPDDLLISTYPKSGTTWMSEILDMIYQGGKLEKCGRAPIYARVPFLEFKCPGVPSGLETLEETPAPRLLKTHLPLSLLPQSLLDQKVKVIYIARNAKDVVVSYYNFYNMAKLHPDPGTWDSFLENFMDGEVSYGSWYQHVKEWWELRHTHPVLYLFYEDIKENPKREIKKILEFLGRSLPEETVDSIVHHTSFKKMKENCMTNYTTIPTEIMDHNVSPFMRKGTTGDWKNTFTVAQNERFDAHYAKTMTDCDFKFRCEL

## Oc1ccc2ccccc2c1 [2-Naphthol]
rSULT1A1 [1]
  Rate of sulfation, rSULT1A1 pretreated with 1 mM GSSG: 50.2±2.1 ^c nmoles of product/mg/min
  Rate of sulfation, rSULT1A1 pretreated with 5 mM DTT: 38.3±4.7 nmoles of product/mg/min

## Oc1ccc(-c2ccc(Cl)cc2)c(Cl)c1 [4-OH PCB 8, 2,4′-Dichloro-biphenyl-4-ol]
[2]; [6]
  Solubility: ≥ 500 µM
rSULT2A3
  IC50: ~400 µM

## Oc1c(Cl)cc(-c2ccccc2)cc1Cl [4-OH PCB 14]
[2]; [7]
  Solubility: ≥1000 µM
rSULT1A1 [3]
  Sulfation at varying OHPCB concentrations, rSULT1A1 pretreated with 1 mM GSSG: concentration-dependent sulfation

## Oc1c(Cl)cc(-c2ccccc2Cl)cc1Cl [4-OH PCB 34]
[2]; [7]
  Solubility: 300 µM (≈ 82.1 µg/mL)
hSULT2A1
  Substrate activity for hSULT2A1: good substrates

## Oc1ccc(-c2ccc(Cl)cc2)cc1 [4′-OH PCB 3]
[2]; [7]
  Solubility: 300 µM (≈ 61.4 µg/mL)

## Oc1ccc(-c2ccccc2Cl)cc1Cl [4′-OH PCB 6, 3,2′-Dichloro-biphenyl-4-ol]
[2]; [6]
  Solubility: 250 µM (≈ 59.8 µg/mL)
rSULT1A1 [4]
  IC50: 22.7 µM
rSULT2A3
  Inhibition of rSULT2A3 reached: less than 50%
rSULT1A1 [3]
  Sulfation at varying OHPCB concentrations, rSULT1A1 pretreated with 1 mM GSSG: concentration-dependent sulfation
rSULT1A1 [1]
  Rate of sulfation, rSULT1A1 pretreated with 1 mM GSSG: 37.3±4.0 nmoles of product/mg/min

## Oc1ccc(-c2cc(Cl)ccc2Cl)cc1 [4′-OH PCB 9]
[2]; [7]
  Solubility: 500 µM (≈ 120 µg/mL)
rSULT2A3
  Inhibition of rSULT2A3 reached: full inhibition
rSULT1A1 [3]
  Substrate inhibition in both reduced and oxidized rSULT1A1-catalyzed reactions: presence of substrate inhibition
  Sulfation by GSSG-pretreated rSULT1A1 compared with GSH-pretreated enzyme: only slightly increased
hSULT2A1
  Inhibition of hSULT2A1: potent inhibitor

## Oc1ccc(-c2ccc(Cl)c(Cl)c2)cc1 [4′-OH PCB 12]
[2]; [7]
  Solubility: ≥500 µM

## Oc1ccc(-c2ccc(Cl)cc2Cl)cc1Cl [4′-OH PCB 25]
[2]; [7]
  Solubility: 100 µM (≈ 27.4 µg/mL)

## Oc1ccc(-c2ccc(Cl)c(Cl)c2)c(Cl)c1 [4′-OH PCB 33, 2,3′,4′-Trichloro-biphenyl-4-ol]
[2]; [6]
  Solubility: 50 µM (≈ 13.7 µg/mL)
rSULT1A1 [4]
  IC50: 26.2 µM
rSULT2A3
  Inhibition of rSULT2A3 reached: less than 50%
rSULT1A1 [3]
  Sulfation at varying OHPCB concentrations, rSULT1A1 pretreated with 1 mM GSSG: concentration-dependent sulfation

## Oc1ccc(-c2ccc(Cl)c(Cl)c2)cc1Cl [4′-OH PCB 35]
[2]; [7]
  Solubility: 50 µM (≈ 13.7 µg/mL)
rSULT1A1 [5]
  Substrate inhibition with rSULT1A1: did not show substrate inhibition

## Oc1ccc(-c2cc(Cl)cc(Cl)c2)cc1Cl [4′-OH PCB 36]
[2]; [7]
  Solubility: 50 µM (≈ 13.7 µg/mL)
rSULT1A1 [4]; 2-naphthol as substrate, up to full inhibition or limit of solubility
  Inhibition of rSULT1A1 reached: about 65%

## Oc1c(Cl)cc(-c2ccc(Cl)cc2Cl)cc1Cl [4′-OH PCB 68]
[2]; [7]
  Solubility: 50 µM (≈ 15.4 µg/mL)
hSULT2A1
  Substrate activity for hSULT2A1: good substrates

## Oc1ccc(Cl)cc1-c1ccc(Cl)c(Cl)c1 [6′-OH PCB 35]
[2]; [7]
  Solubility: 100 µM (≈ 27.4 µg/mL)
rSULT1A1 [5]
  Substrate inhibition with rSULT1A1: did not show substrate inhibition
rSULT1A1 [3]
  Substrate inhibition in both reduced and oxidized rSULT1A1-catalyzed reactions: absence of substrate inhibition
  Sulfation by GSSG-pretreated rSULT1A1 compared with GSH-pretreated enzyme: only slightly increased

From article PMC2677757 (Drug metabolism and disposition: the biological fate of …, 2009)
